Assays:
Conditions in all cases: stereoisomer not certain
[1] = target: OR8B12 (Homo sapiens) (UniProt Q8NGG6)
Method in brief: (§1)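 Each entry records the cell line, G-protein, co-transfected protein and tags used. Methods varied with the source, often transient luciferase assays in mammalian cell lines. A receptor–molecule pair is called responsive (active) if the original authors judged its signal statistically different from baseline and non-responsive (inactive) otherwise.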

[2] = target: OR8B2 (Homo sapiens) (UniProt Q96RD0)
Method in brief: as §1

[3] = target: OR8B3 (Homo sapiens) (UniProt Q8NGG8)
Method in brief: as §1

[4] = target: OR8B4 (Homo sapiens) (UniProt Q96RC9)
Method in brief: as §1

[5] = target: OR8B8 (Homo sapiens) (UniProt Q15620)
Method in brief: as §1

[6] = target: T1, OR8D1 (Homo sapiens) (UniProt Q8WZ84)
T1 sequence (whole entry): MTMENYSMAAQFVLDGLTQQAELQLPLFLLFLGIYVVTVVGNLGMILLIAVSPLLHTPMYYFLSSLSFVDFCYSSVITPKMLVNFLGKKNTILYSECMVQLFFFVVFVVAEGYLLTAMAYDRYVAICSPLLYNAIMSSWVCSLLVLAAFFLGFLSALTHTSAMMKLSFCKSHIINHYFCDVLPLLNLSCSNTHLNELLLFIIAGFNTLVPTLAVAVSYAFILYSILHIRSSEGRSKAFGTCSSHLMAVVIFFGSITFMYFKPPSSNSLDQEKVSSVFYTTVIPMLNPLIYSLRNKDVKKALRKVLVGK
Method in brief: as §1

[7] = target: OR8D2 (Homo sapiens) (UniProt Q9GZM6)
Method in brief: as §1

[8] = target: OR8D4 (Homo sapiens) (UniProt Q8NGM9)
Method in brief: as §1

[9] = target: OR8G1 (Homo sapiens) (UniProt Q15617)
Method in brief: as §1

[10] = target: OR8G5 (Homo sapiens) (UniProt Q8NG78)
Method in brief: as §1

[11] = system: OR8B2 L164F
Method in brief: as §1

[12] = system: OR8B2 S273F
Method in brief: as §1

[13] = system: OR8B3 H20R Q24R M114I
Method in brief: as §1

[14] = system: OR8B3 H20R Q24R Y113H
Method in brief: as §1

[15] = system: OR8B3 H20R Q24R
Method in brief: as §1

[16] = system: OR8B4
Method in brief: as §1

[17] = system: OR8B8 L101P
Method in brief: as §1

[18] = system: OR8D1 C127G L194P
Method in brief: as §1

[19] = system: OR8D1 L194P
Method in brief: as §1

[20] = system: OR8D4 C120Y R133K
Method in brief: as §1

Measured: odorant receptor agonist call

OR8B3 (Homo sapiens), sequence (Q8NGG8 whole entry): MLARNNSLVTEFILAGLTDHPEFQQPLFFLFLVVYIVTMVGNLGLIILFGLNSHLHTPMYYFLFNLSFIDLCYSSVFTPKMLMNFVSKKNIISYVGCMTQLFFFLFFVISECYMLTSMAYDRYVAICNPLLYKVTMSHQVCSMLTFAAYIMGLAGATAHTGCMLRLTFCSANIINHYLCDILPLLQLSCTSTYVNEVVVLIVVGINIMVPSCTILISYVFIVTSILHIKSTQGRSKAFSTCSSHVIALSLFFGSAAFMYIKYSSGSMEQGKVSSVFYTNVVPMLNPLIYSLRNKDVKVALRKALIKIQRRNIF
OR8G1 (Homo sapiens), sequence (Q15617 whole entry): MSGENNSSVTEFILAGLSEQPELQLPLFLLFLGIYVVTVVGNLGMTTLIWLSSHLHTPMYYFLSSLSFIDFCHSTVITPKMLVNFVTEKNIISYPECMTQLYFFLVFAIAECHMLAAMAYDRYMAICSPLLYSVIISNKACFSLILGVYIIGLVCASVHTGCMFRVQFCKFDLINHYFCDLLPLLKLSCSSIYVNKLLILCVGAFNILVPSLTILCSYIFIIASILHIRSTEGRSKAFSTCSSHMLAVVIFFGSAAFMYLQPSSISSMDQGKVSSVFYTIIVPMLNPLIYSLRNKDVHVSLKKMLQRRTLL
OR8B2 (Homo sapiens), sequence (Q96RD0 whole entry): as the sequence (Q8NGG8 whole entry) above, with Q24R, V34I, I47T, Y94N, Q100R, I205T, M208T counted along it
OR8B8 (Homo sapiens), sequence (Q15620 whole entry): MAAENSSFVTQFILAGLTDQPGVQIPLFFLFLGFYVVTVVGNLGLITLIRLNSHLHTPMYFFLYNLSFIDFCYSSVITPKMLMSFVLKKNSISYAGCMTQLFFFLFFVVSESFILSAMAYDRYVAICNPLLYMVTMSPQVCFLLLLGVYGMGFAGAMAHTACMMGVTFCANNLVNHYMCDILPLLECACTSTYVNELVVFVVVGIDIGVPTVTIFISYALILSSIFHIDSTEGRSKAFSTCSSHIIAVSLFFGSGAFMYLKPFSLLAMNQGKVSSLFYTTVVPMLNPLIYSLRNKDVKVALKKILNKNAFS
OR8D2 (Homo sapiens), sequence (Q9GZM6 whole entry): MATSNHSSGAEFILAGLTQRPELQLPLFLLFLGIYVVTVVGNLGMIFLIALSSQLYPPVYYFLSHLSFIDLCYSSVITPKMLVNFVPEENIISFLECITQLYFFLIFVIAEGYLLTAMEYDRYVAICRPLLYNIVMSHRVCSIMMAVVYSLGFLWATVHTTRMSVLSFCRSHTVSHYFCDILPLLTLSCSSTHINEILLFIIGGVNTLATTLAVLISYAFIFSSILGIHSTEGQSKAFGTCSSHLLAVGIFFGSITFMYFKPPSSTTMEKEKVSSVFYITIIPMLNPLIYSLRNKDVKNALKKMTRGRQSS
OR8D4 (Homo sapiens), sequence (Q8NGM9 whole entry): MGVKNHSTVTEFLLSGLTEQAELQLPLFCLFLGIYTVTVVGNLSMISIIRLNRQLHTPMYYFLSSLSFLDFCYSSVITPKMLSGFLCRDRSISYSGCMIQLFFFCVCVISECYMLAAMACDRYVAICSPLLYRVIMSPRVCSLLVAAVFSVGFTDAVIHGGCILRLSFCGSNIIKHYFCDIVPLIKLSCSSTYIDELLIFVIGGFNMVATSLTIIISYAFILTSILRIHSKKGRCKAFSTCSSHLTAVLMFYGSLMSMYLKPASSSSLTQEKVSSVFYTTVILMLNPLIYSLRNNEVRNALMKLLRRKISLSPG
OR8B12 (Homo sapiens), sequence (Q8NGG6 whole entry): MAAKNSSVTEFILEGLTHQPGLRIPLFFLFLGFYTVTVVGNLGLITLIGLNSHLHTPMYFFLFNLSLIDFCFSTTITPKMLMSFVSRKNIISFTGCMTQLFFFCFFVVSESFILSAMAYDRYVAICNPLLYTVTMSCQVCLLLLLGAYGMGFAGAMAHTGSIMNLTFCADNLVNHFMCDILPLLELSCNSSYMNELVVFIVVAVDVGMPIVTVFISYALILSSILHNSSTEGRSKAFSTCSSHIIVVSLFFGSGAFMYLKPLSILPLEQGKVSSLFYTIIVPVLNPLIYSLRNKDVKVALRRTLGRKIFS
OR8G5 (Homo sapiens), sequence (Q8NG78 whole entry): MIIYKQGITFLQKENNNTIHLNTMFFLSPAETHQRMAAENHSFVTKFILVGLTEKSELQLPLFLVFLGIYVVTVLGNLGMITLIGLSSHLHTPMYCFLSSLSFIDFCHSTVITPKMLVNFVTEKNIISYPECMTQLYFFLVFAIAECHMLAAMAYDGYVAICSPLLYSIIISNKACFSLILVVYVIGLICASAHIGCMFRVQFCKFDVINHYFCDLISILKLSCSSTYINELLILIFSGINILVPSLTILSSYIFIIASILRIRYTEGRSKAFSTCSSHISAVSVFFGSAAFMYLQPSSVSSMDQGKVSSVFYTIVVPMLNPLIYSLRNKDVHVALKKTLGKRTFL
OR8B4 (Homo sapiens), sequence (Q96RC9 whole entry): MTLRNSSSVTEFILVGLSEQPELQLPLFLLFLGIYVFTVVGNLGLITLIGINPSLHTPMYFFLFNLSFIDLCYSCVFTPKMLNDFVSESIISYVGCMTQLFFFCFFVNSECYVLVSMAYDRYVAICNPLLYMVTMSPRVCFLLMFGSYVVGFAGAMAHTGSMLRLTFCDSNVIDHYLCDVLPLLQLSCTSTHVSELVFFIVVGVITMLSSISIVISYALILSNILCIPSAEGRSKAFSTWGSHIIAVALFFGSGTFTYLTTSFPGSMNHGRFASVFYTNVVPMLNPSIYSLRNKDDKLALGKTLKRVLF
OR8B2 S273F, sequence (as listed by the source, stated change not applied): as the sequence (Q8NGG8 whole entry) above, with Q24R, V34I, I47T, Y94N, Q100R, I205T, M208T, S273F counted along it
OR8B8 L101P, sequence (as listed by the source, stated change not applied): as the sequence (Q15620 whole entry) above, with L101P counted along it
OR8D1 L194P, sequence (as listed by the source, stated change not applied): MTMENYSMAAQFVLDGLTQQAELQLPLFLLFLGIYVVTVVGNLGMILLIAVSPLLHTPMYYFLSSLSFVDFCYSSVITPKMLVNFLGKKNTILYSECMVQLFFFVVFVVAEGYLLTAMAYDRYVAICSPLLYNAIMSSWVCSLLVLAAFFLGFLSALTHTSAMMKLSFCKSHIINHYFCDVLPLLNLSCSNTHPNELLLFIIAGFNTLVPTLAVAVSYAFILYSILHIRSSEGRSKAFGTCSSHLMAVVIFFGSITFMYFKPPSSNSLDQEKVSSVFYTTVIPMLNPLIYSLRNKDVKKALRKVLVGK
OR8B2 L164F, sequence (as listed by the source, stated change not applied): as the sequence (Q8NGG8 whole entry) above, with Q24R, V34I, I47T, Y94N, Q100R, L164F, I205T, M208T counted along it
OR8B4, sequence (as listed by the source): as the sequence (Q96RC9 whole entry) above, with E22G counted along it

Cc1c([N+](=O)[O-])c(C)c([N+](=O)[O-])c(C(C)(C)C)c1[N+](=O)[O-]
inactive: [1] | [2] | [3] | [4] | [5] | [6] | [7] | [8] | [9] | [10]

C=CCSSCC=C
inactive: [6]

CCOC(=O)Cc1ccccc1
inactive: [6]

O=Cc1ccc2c(c1)OCO2
inactive: [6]

SCc1ccco1
inactive: [6]

Cc1ccccc1O
inactive: [6]

Cc1ccc(O)c(C)c1
inactive: [6]

C=CCOC(=O)Cc1ccccc1
inactive: [1] | [2] | [11] | [12] | [3] | [13] | [14] | [15] | [4] | [16] | [5] | [17] | [6] | [18] | [19] | [7] | [8] | [20] | [9] | [10]

COc1ccc(C=O)cc1
inactive: [6]

CSSC
inactive: [6]

NCC(=O)c1ccccc1
inactive: [6]

C=CCc1ccc(OC)cc1
inactive: [6]
